Results from ChEMBL document CHEMBL3351496, “Inhibition of the ANT(2")-Ia resistance enzyme and rescue of aminoglycoside antibiotic activity by synthetic α-hydroxytropolones” (Bioorg Med Chem Lett, 2014).
Calls of active or inactive are those of the source. No cut-off for these calls is given here.

Key:
[1] = Inhibition of Escherichia coli BL21 (lambda DE3) 2''-O-adenylyltransferase 1a by EnzChek pyrophosphate assay
Outline: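 ANT(2″)-Ia overexpressed in E. coli BL21 (λDE3) and purified. Adenylation of kanamycin B followed by detecting the pyrophosphate by-product in 96-well format. ATP at 25 μM. Duplicate serial dilutions of inhibitor; IC50 taken from the dose curves.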

Escherichia coli [2] = test: Antibacterial activity against Escherichia coli BW25113 expressing 2''-O-adenylyltransferase with aadB gene into pGDP4 vector; format: functional, organism-based
Outline: (§1)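 Gentamicin alone was serially diluted to find its MIC (μg/mL). This was done against E. coli BW25113 carrying aadB in pGDP4 and against wild-type BW25113 without the plasmid.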

Escherichia coli [3] = test: Antibacterial activity against wild type Escherichia coli BW25113; format: functional, organism-based; outline: as §1
Escherichia coli [4] = test: Antibacterial activity against Escherichia coli BW25113 expressing 2''-O-adenylyltransferase 1a with aadB gene into pGDP4 vector by checkerboard analysis in presence of gentamycin; format: functional
Outline: (§2)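 Hyper-permeable E. coli BW25113 made gentamicin-resistant by cloning aadB (ANT(2″)-Ia) into pGDP4. Cells were exposed to serial dilutions of gentamicin crossed with serial dilutions of α-hydroxytropolone in checkerboard format. Growth was scored to give the gentamicin MIC at each inhibitor level and the FICI. Cell survival, as fraction of cells remaining, was scored at the inhibitor-alone concentrations.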

[5] = Binding affinity to Escherichia coli BL21 (lambda DE3) 2''-O-adenylyltransferase 1a by ATP-competitive inhibition assay
Outline: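 Purified ANT(2″)-Ia expressed in E. coli BL21 (λDE3). Pyrophosphate from kanamycin B adenylation detected by coupled pyrophosphate assay. Ki derived from dose curves with carefully maintained ATP and kanamycin B concentrations. Run only on compounds with IC50 < 200 μM.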

Escherichia coli [6] = test: Antibacterial activity against Escherichia coli BW25113 expressing 2''-O-adenylyltransferase 1a with aadB gene into pGDP4 vector assessed as cell remain at 50 uM; format: functional; outline: as §2
Escherichia coli [7] = test: Antibacterial activity against Escherichia coli BW25113 expressing 2''-O-adenylyltransferase 1a with aadB gene into pGDP4 vector assessed as gentamycin MIC at 12 uM by checkerboard analysis; format: functional; outline: as §2
Escherichia coli [8] = test: Inhibition of Escherichia coli W677/JR76.2 2''-O-adenylyltransferase 1a using [14C]ATP at 55 uM by liquid scintillation counting analysis
Escherichia coli [9] = test: Inhibition of Escherichia coli W677/JR76.2 2''-O-adenylyltransferase 1a using [14C]ATP at 5.5 uM by liquid scintillation counting analysis
Escherichia coli [10] = test: Inhibition of Escherichia coli W677/JR76.2 2''-O-adenylyltransferase 1a using [14C]ATP at 550 uM by liquid scintillation counting analysis
Escherichia coli [11] = test: Inhibition of Escherichia coli W677/JR76.2 2''-O-adenylyltransferase 1a using [14C]ATP at 7.3 uM by liquid scintillation counting analysis
Escherichia coli [12] = test: Inhibition of Escherichia coli W677/JR76.2 2''-O-adenylyltransferase 1a using [14C]ATP at 730 uM by liquid scintillation counting analysis
Escherichia coli [13] = test: Antibacterial activity against Escherichia coli BW25113 expressing 2''-O-adenylyltransferase 1d with aadB gene into pGDP4 vector by checkerboard analysis in presence of gentamycin; format: functional
Escherichia coli [14] = test: Antibacterial activity against Escherichia coli BW25113 expressing 2''-O-adenylyltransferase 1a with aadB gene into pGDP4 vector assessed as cell death at 50 uM; format: functional, organism-based; outline: as §2
Escherichia coli [15] = test: Inhibition of Escherichia coli W677/JR76.2 2''-O-adenylyltransferase 1a using [14C]ATP at 73 uM by liquid scintillation counting analysis

Row | Compound | IC50 [1] | fractional inhibitory concentration index (FICI) (Escherichia coli [4]) | Ki [5] | also measured
1 | COCc1cc(O)c(=O)c(O)c(C(=O)OC)c1C(=O)OC | > 200 µM |  |  | 
2 | CCOC(=O)c1cc(O)c(=O)c(O)cc1C | > 200 µM |  |  | 
3 | GENTAMICIN |  |  |  | MIC (Escherichia coli [2]): 64 µg/mL; MIC (Escherichia coli [3]): 0.25 µg/mL
4 | Cc1cc(O)c(=O)c(O)cc1-c1ccc2ccccc2c1 | > 200 µM |  |  | 
5 | Cc1cc(O)c(=O)c(O)cc1-c1ccc([N+](=O)[O-])cc1 | 20 µM | 0.5 | 21.4 µM | 
6 | Cc1cc(O)c(=O)c(O)cc1-c1ccccc1 | 117 µM | 2 | 25 µM | 
7 | Cc1cc(O)c(=O)c(O)cc1-c1ccc(Br)cc1 | 8 µM | 1 | 5.7 µM | 
8 | COc1cc(C)c(-c2ccc([N+](=O)[O-])cc2)cc(O)c1=O | > 200 µM |  |  | 
9 | CC(=O)c1cc(O)c(=O)c(O)cc1C | 50 µM | 0.187 | 29 µM | Activity (Escherichia coli [6]): 80%; MIC (Escherichia coli [7]): 32 µg/mL
10 | Cc1cc(O)c(=O)c(O)cc1C(=O)CC1CCCCC1 | > 200 µM |  |  | 
11 | Cc1cc(O)c(=O)c(O)cc1-c1ccc(C(F)(F)F)cc1 | > 200 µM |  |  | 
12 | Cc1cc(O)c(=O)c(O)cc1-c1ccc(Cl)cc1 | 9.9 µM | 2 | 6.9 µM | 
13 | Cc1cc(O)c(=O)c(O)cc1C(=O)C(C)C | 73 µM | 0.375 | 19 µM | 
14 | O=c1c(O)ccccc1O |  |  |  | inhibition (Escherichia coli [8]): 78%; inhibition (Escherichia coli [9]): 8%; inhibition (Escherichia coli [10]): 100%
15 | Cc1cc(O)c(=O)c(O)cc1C(=O)C1CCCCC1 | > 200 µM |  |  | 
16 | CC(C)c1ccc(O)c(=O)c(O)c1 [BETA-THUJAPLICINOL] | 6.6 µM | 0.375 | 6.4 µM | inhibition (Escherichia coli [11]): 31%; inhibition (Escherichia coli [12]): 100%; fractional inhibitory concentration index (FICI) (Escherichia coli [13]): 3; Activity (Escherichia coli [14]): Active; MIC (Escherichia coli [7]): 8 µg/mL; inhibition (Escherichia coli [15]): 76%
17 | COC(=O)c1c(CCl)cc(O)c(=O)c(O)c1C(=O)OC | > 200 µM |  |  | 
18 | COC(=O)c1c(C)cc(O)c(=O)c(O)c1C(=O)OC | > 200 µM |  |  | 
19 | COc1cc(C)c(C(C)=O)cc(O)c1=O | > 200 µM |  |  | 
20 | Cc1cc(O)c(=O)c(O)cc1-c1ccc(-c2ccccc2)cc1 | > 200 µM |  |  | 
21 | Cc1cc(O)c(=O)c(O)cc1C(=O)c1ccccc1 | > 200 µM |  |  | 
22 | Cc1cc(O)c(=O)c(O)cc1-c1cccc2ccccc12 | > 200 µM |  |  | 
